Columns and labels:
[1] = system: CYP3A4; conditions: cited from earlier work
[2] = system: CYP3A4; conditions: cited from earlier work; remark: listed apart in the source
[3] = Safety and tolerability; assay type: in vivo, human; conditions: for tolerability: 150 mg once daily for 14 days, regardless of HI
Summary of the method: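 Adverse events were monitored continuously and graded with the Division of AIDS toxicity scale. Hematology, clinical chemistry, urinalysis and 12-lead ECG were done at screening, baseline (Day –1), Day 14 and Day 28, with hematology and chemistry also at Day 7. Physical exams ran through follow-up (Day 28, or Day 35 for hepatic impairment). Data were summarised descriptively without formal statistical testing.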

[4] = matched controls (mild) (N = 7)
[5] = matched controls (moderate) (N = 8)
[6] = mild hepatic impairment (N = 8)
[7] = moderate hepatic impairment (N = 8)

Q: Which results are given for `CCCCOCCOc1ccc(-c2ccc3c(c2)/C=C(/C(=O)Nc2ccc([S@@+]([O-])Cc4cncn4CCC)cc2)CCCN3CC(C)C)cc1` [cenicriviroc]?
A: substrate of CYP3A4 [1]: substrate; inhibition of CYP3A4 [2]: weak inhibitor; tolerability [3]: generally well tolerated; tolerability ([3]; listed as Cenicriviroc): well tolerated; AST (treatment-emergent Grade 1 elevation) ([3]; Day 7, one matched control (moderate), resolved upon continued dosing): 1.3 x ULN; AST ([3]; Day 28, another participant with moderate HI, screening 5.9 x ULN): 10.2 x ULN; Participants with any treatment-related AEs [3, 4]: 3 (42.9) N (%); Treatment-related AE: Dry mouth [3, 4]: 2 (28.6) N (%); Treatment-related AE: Epigastric discomfort [3, 4]: 0 (0) N (%); Treatment-related AE: Flatulence [3, 4]: 0 (0) N (%); Treatment-related AE: Headache [3, 4]: 1 (14.3) N (%); Treatment-related AEs Grade 1 [3, 4]: 3 (42.9) N (%); Treatment-related AEs Grade 2 [3, 4]: 0 (0) N (%); Treatment-related AEs Grade 3 [3, 4]: 0 (0) N (%); Treatment-related AEs Grade 4 [3, 4]: 0 (0) N (%); Participants with any treatment-related AEs [3, 5]: 4 (50.0) N (%); Treatment-related AE: Dry mouth [3, 5]: 0 (0) N (%); Treatment-related AE: Epigastric discomfort [3, 5]: 0 (0) N (%); Treatment-related AE: Flatulence [3, 5]: 1 (12.5) N (%); Treatment-related AE: Headache [3, 5]: 1 (12.5) N (%); Treatment-related AEs Grade 1 [3, 5]: 4 (50.0) N (%); Treatment-related AEs Grade 2 [3, 5]: 0 (0) N (%); Treatment-related AEs Grade 3 [3, 5]: 0 (0) N (%); Treatment-related AEs Grade 4 [3, 5]: 0 (0) N (%); Participants with any treatment-related AEs [3, 6]: 6 (75.0) N (%); Treatment-related AE: Dry mouth [3, 6]: 0 (0) N (%); Treatment-related AE: Epigastric discomfort [3, 6]: 1 (12.5) N (%); Treatment-related AE: Flatulence [3, 6]: 1 (12.5) N (%); Treatment-related AEs Grade 1 [3, 6]: 6 (75.0) N (%); Treatment-related AEs Grade 2 [3, 6]: 0 (0) N (%); Treatment-related AEs Grade 3 [3, 6]: 0 (0) N (%); Treatment-related AEs Grade 4 [3, 6]: 0 (0) N (%); Participants with any treatment-related AEs [3, 7]: 4 (50.0) N (%); Treatment-related AE: Dry mouth [3, 7]: 0 (0) N (%); Treatment-related AE: Epigastric discomfort [3, 7]: 1 (12.5) N (%); Treatment-related AE: Flatulence [3, 7]: 0 (0) N (%); Treatment-related AE: Headache [3, 7]: 1 (12.5) N (%); Treatment-related AEs Grade 1 [3, 7]: 4 (50.0) N (%); Treatment-related AEs Grade 2 [3, 7]: 0 (0) N (%); Treatment-related AEs Grade 3 [3, 7]: 1 (12.5) N (%); Treatment-related AEs Grade 4 [3, 7]: 0 (0) N (%)
